{"source": "paper PMC4159078", "about": "(Journal of medicinal chemistry, 2014)", "key": {"bovine brain tubulin": {"tested_on": "bovine brain tubulin", "experiment": "inhibition of tubulin polymerization", "format": "biochemical", "conditions": "tubulin at 10 µM, 20 min incubation"}, "[1]": {"tested_on": "panel of seven human cancer cell line", "experiment": "antiproliferative activity across the panel of seven human cancer cell lines", "format": "cell-based", "conditions": "for IC50: Homo sapiens"}, "BNL 1ME A.7R.1 cells": {"tested_on": "BNL 1ME A.7R.1 cells", "experiment": "in vitro cytotoxic activity against BNL 1ME A.7R.1 cells", "conditions": "Mus musculus, read-out: IC50 (cytotoxic activity)"}, "[2]": {"experiment": "cytotoxicity in PHA-stimulated peripheral blood lymphocytes", "format": "cell-based", "conditions": "human, PHA-stimulated (proliferating) peripheral blood lymphocytes, PBL stimulated with PHA, mean ± SEM"}, "[3]": {"experiment": "cytotoxicity in resting peripheral blood lymphocytes", "format": "cell-based", "conditions": "human, PBL resting (not stimulated with PHA), mean ± SEM"}, "HT-29": {"tested_on": "HT-29", "experiment": "antiproliferative assay", "format": "cell-based, human", "conditions": "HT-29 cells"}, "[4]": {"tested_on": "panel of five cancer cell lines", "conditions": "read-out: IC50 values in the five cell lines (range), inhibition of tumor cell growth; cited from earlier work"}, "HeLa and Jurkat cells [5]": {"tested_on": "HeLa and Jurkat cells", "experiment": "apoptosis assay", "format": "cell-based, human", "conditions": "24 h, further increased after 48 h, vs untreated cells", "how_it_was_run": "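HeLa or Jurkat cells were treated with test compound for 24 or 48 h. Cells were then double-stained with annexin V-FITC and propidium iodide, and surface phosphatidylserine exposure was measured by flow cytometry. Mean ± SEM of three independent experiments.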"}, "[6]": {"tested_on": "BNL 1ME A.7R.1 syngeneic hepatocellular carcinoma", "experiment": "syngeneic hepatocellular carcinoma model in mice", "format": "in vivo", "conditions": "Balb/c mice; for tumor growth vs vehicle: 7 days"}, "LoVo": {"tested_on": "LoVo", "experiment": "cell growth inhibition, LoVo", "format": "cell-based", "conditions": "Homo sapiens, read-out: IC50 (cell growth inhibition)", "how_it_was_run": "(§1)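 MTT growth-inhibition assay, 72 h exposure in triplicate, on parental LoVo and its doxorubicin-resistant subclone. The subclone was maintained in Ham's F12 containing 0.1 µg/mL doxorubicin. […] Mean ± SE from two independent experiments. Resistance ratio = IC50 in the resistant line divided by IC50 in the parental line.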"}, "LoVo^Doxo": {"tested_on": "LoVo^Doxo", "experiment": "cell growth inhibition, doxorubicin-resistant LoVo^Doxo", "format": "cell-based, human", "how_it_was_run": "as §1"}, "HeLa cells [7]": {"tested_on": "HeLa cells", "experiment": "immunofluorescence microscopy of the microtubule network", "format": "cell-based, human", "conditions": "24 h, 50, 100 and 250 nM"}, "HeLa and Jurkat cells [8]": {"tested_on": "HeLa and Jurkat cells", "experiment": "flow cytometric analysis of cell cycle distribution", "format": "cell-based, human", "conditions": "24 h", "how_it_was_run": "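HeLa or Jurkat cells (5 × 10^5) were treated with various concentrations of test compound for 24 h. Cells were collected and fixed in ice-cold 70% ethanol, then treated with lysis buffer containing RNase A and 0.1% Triton X-100. After propidium iodide staining, DNA content was read by flow cytometry and phase fractions were derived from DNA histograms. Mean ± SEM of three independent experiments.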"}, "HUVECs [9]": {"tested_on": "HUVECs", "experiment": "HUVEC motility", "format": "cell-based, human", "how_it_was_run": "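HUVECs from umbilical cord veins, kept in M200 with low serum growth supplement and used at passages 1–6. 1 × 10^5 cells were grown to confluence on 0.1% collagen type I, scratched with a pipet tip, washed with PBS, then exposed to test compound. Photographs were taken at set times; wound width was measured in four areas against initial width. Mean ± SEM, three independent experiments.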"}, "HUVECs [10]": {"tested_on": "HUVECs", "experiment": "disruption of capillary-like tubules on Matrigel", "format": "cell-based, human", "how_it_was_run": "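Matrigel was held at 4 °C for 3 h, plated, and gelled at 37 °C for 30 min. It was overlaid with 6 × 10^4 HUVECs, which were allowed 6 h to form capillary tubes. Test compound was added to the preformed tubules for 1 or 3 h. Five fields per well were imaged at 10×. After 3 h, area covered, total network length, meshes and branching points were scored as percent change from control. Mean ± SEM, three experiments.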"}, "HeLa cells [11]": {"tested_on": "HeLa cells", "experiment": "Western blot analysis of cell cycle and apoptosis proteins", "format": "cell-based, human", "how_it_was_run": "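HeLa cells were exposed to test compound for 24 or 48 h, washed in ice-cold PBS, and lysed on ice for 30 min. Lysates were spun at 15000g, 4 °C, 10 min; protein was measured by BCA. 10 µg protein per lane on SDS-PAGE (7.5–15%), then PVDF. Blocked overnight at 4 °C in 5% BSA/Tween-PBS. Primary antibodies (Bcl-2, Bax, PARP, cleaved caspase-9, caspase-3) 2 h at room temperature, peroxidase secondary 60 min, ECL. β-actin reprobe served as loading control.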"}, "[12]": {"conditions": "read-out: IC50 values in the seven cell lines (range)"}}, "note": "Where two headings read alike, the source gives them in different places.", "data": [{"molecule": "COc1cc(C(=O)n2nc(Nc3ccc(C(C)C)cc3)nc2N)cc(OC)c1OC", "note": "[3g, (3-(4-Isopropylphenylamino)-5-amino-1H-1,2,4-triazol-1-yl)-(3,4,5-trimethoxyphenyl) Methanone]", "values": [{"measurement": "tubulin assembly IC50 ± SD", "setting": "bovine brain tubulin", "result": "almost inactive"}]}, {"molecule": "COc1ccc(/C=C\\c2cc(OC)c(OC)c(OC)c2)cc1O", "note": "[CA-4, combretastatin A-4, reference compound]", "values": [{"measurement": "IC50", "setting": "[1]; HT-29, read-out: average IC50 excluding the HT-29 cell line", "result": 96, "unit": "nM"}, {"measurement": "IC50", "setting": "[1]; [12]", "result": "4 to 3100", "unit": "nM"}, {"measurement": "IC50", "setting": "[1]; read-out: average IC50", "result": 525, "unit": "nM"}, {"measurement": "IC50", "setting": "BNL 1ME A.7R.1 cells", "result": "1.1 ± 0.5", "unit": "nM"}]}, {"molecule": "CCc1ccc(Nc2nc(N)n(C(=O)c3cc(OC)c(OC)c(OC)c3)n2)cc1", "note": "[3f, (3-(4-Ethylphenylamino)-5-amino-1H-1,2,4-triazol-1-yl)(3,4,5-tri-methoxyphenyl) Methanone]", "values": [{"measurement": "IC50", "setting": "[1]; [12]", "result": "0.21 to 6", "unit": "nM"}, {"measurement": "IC50", "setting": "[1]; read-out: average IC50", "result": 2.4, "unit": "nM"}, {"measurement": "fold less active than methyl counterpart 3c", "setting": "[1]; four of the seven cancer cell lines", "result": "2–15 fold"}, {"measurement": "IC50 at 72 h", "setting": "[2]", "result": "~8000", "unit": "nM"}, {"measurement": "IC50 at 72 h", "setting": "[3]", "result": "~30000", "unit": "nM"}, {"measurement": "fold more potent than 3c", "setting": "HT-29", "result": 4, "unit": "fold"}]}, {"molecule": "COc1cc(C(=O)c2sc(Nc3ccccc3)nc2N)cc(OC)c1OC", "note": "[2a]", "values": [{"measurement": "IC50", "setting": "[4]", "result": "6 to 23", "unit": "nM"}]}, {"molecule": "COc1cc(C(=O)n2nc(Nc3ccc(C)c(C)c3)nc2N)cc(OC)c1OC", "note": "[3e, (3-(3,4-Dimethylphenylamino)-5-amino-1H-1,2,4-triazol-1-yl)-(3,4,5-trimethoxyphenyl) Methanone]", "values": [{"measurement": "IC50", "setting": "[1]; [12]", "result": "0.4 to 4", "unit": "nM"}, {"measurement": "IC50", "setting": "[1]; read-out: average IC50", "result": 1.9, "unit": "nM"}, {"measurement": "fold reduction in antiproliferative activity relative to 3c", "setting": "[1]; five of the six cancer cell lines", "result": "2–4 fold"}, {"measurement": "annexin-V positive cells (apoptosis)", "setting": "HeLa and Jurkat cells [5]", "result": "Analogous results"}]}, {"molecule": "COc1cc(C(=O)n2nc(Nc3ccccc3)nc2N)cc(OC)c1OC", "note": "[3a, (3-(Phenylamino)-5-amino-1H-1,2,4-triazol-1-yl)(3,4,5-trimethoxyphenyl) Methanone]", "values": [{"measurement": "IC50", "setting": "[1]; read-out: IC50 (antiproliferative, whole panel)", "result": "> 500", "unit": "nM"}]}, {"molecule": "COc1ccc(Nc2nc(N)n(C(=O)c3cc(OC)c(OC)c(OC)c3)n2)cc1", "note": "[3i, (3-(4-Methoxyphenylamino)-5-amino-1H-1,2,4-triazol-1-yl)-(3,4,5-trimethoxyphenyl) Methanone]", "values": [{"measurement": "fold decrease of antiproliferative activity compared with 3c", "setting": "[1]", "result": 100, "unit": "fold"}]}, {"molecule": "COc1ccc(/C=C\\c2cc(OC)c(OC)c(OC)c2)cc1OP(=O)([O-])[O-].[Na+].[Na+]", "note": "[CA-4P, CA-4 disodium phosphate, reference compound]", "values": [{"measurement": "tumor growth vs vehicle", "setting": "[6]; 5 mg/kg ip daily", "result": "significant relative to the control"}]}, {"molecule": "COc1cccc2c1C(=O)c1c(O)c3c(c(O)c1C2=O)C[C@@](O)(C(=O)CO)C[C@@H]3O[C@H]1C[C@H](N)[C@H](O)[C@H](C)O1", "note": "[Doxorubicin]", "values": [{"measurement": "IC50", "setting": "LoVo", "result": "95.6 ± 43.2", "unit": "nM"}, {"measurement": "IC50", "setting": "LoVo^Doxo; Homo sapiens, read-out: IC50 (cell growth inhibition)", "result": "11300 ± 356", "unit": "nM"}, {"measurement": "resistance ratio", "setting": "LoVo^Doxo; IC50 LoVo^Doxo / IC50 LoVo", "result": 118}]}, {"molecule": "COc1cc(C(=O)c2sc(Nc3ccc(C)cc3)nc2N)cc(OC)c1OC", "note": "[2b]", "values": [{"measurement": "IC50", "setting": "[4]", "result": "15 to 86", "unit": "nM"}]}, {"molecule": "COc1cc(C(=O)n2nc(Nc3ccc(C)cc3)nc2N)cc(OC)c1OC", "note": "[3c, (3-(4-Tolylamino)-5-amino-1H-1,2,4-triazol-1-yl)(3,4,5-trimethox-yphenyl) Methanone]", "values": [{"measurement": "microtubule network vs untreated cells", "setting": "HeLa cells [7]", "result": "substantially modified"}, {"measurement": "IC50", "setting": "[1]; [12]", "result": "0.21 to 3.2", "unit": "nM"}, {"measurement": "IC50 at 72 h", "setting": "[2]", "result": "~8000", "unit": "nM"}, {"measurement": "IC50", "setting": "BNL 1ME A.7R.1 cells", "result": "3.4 ± 1.1", "unit": "nM"}, {"measurement": "lowest concentration with a rise in G2/M cells", "setting": "HeLa and Jurkat cells [8]", "result": 60, "unit": "nM"}, {"measurement": "inhibition of HUVEC motility (wound closure)", "setting": "HUVECs [9]; 6 h, 10 and 25 nM", "result": "significantly inhibited cell motility"}, {"measurement": "inhibition of HUVEC motility (wound closure)", "setting": "HUVECs [9]; 24 h incubation, 5, 10, 25 nM", "result": "statistically significant"}, {"measurement": "annexin-V positive cells (apoptosis)", "setting": "HeLa and Jurkat cells [5]", "result": "accumulation of annexin-V positive cells"}, {"measurement": "tumor growth vs vehicle", "setting": "[6]; 5 mg/kg ip daily", "result": "at 10 but not 5 mg/kg"}, {"measurement": "tumor growth vs vehicle", "setting": "[6]; 10 mg/kg ip daily", "result": "significant reduction in tumor growth"}, {"measurement": "body weight during the treatment period", "setting": "[6]; 5 and 10 mg/kg ip daily", "result": "small decrease in body weight"}, {"measurement": "disruption of preformed capillary-like tubules", "setting": "HUVECs [10]; 1 h incubation, 25 nM", "result": "visibly disrupted the network of HUVECs"}, {"measurement": "disruption of preformed capillary-like tubules", "setting": "HUVECs [10]; 3 h, all the tested concentrations", "result": "effective in altering the tubule-like structures"}, {"measurement": "phosphorylated histone γH2A.X expression", "setting": "HeLa cells [11]", "result": "marked increase"}, {"measurement": "p21 expression", "setting": "HeLa cells [11]; 24 and 48 h", "result": "decreased"}, {"measurement": "PARP cleavage", "setting": "HeLa cells [11]; 24 or 48 h", "result": "cleavage of its substrate PARP"}, {"measurement": "caspase-3 activation", "setting": "HeLa cells [11]; 24 or 48 h", "result": "activation of the effector caspase-3"}, {"measurement": "cdc25c expression", "setting": "HeLa cells [11]; 24 or 48 h", "result": "no major changes"}, {"measurement": "p-cdc2^Tyr15 expression", "setting": "HeLa cells [11]; 24 or 48 h", "result": "decreased"}, {"measurement": "cyclin B1 expression", "setting": "HeLa cells [11]; 24 h, 100 and 250 nM", "result": "clear increase in the cyclin B1 band"}, {"measurement": "p53 expression", "setting": "HeLa cells [11]; concentration-dependent, particularly evident after 48 h", "result": "increase in p53 expression"}, {"measurement": "Bax expression", "setting": "HeLa cells [11]; only at 250 nM and at 48 h", "result": "slightly increased"}, {"measurement": "caspase-9 activation", "setting": "HeLa cells [11]; time and concentration-dependent", "result": "activation of the initiator caspase-9"}, {"measurement": "Bcl-2 expression", "setting": "HeLa cells [11]; time dependent", "result": "decreased"}]}, {"molecule": "CCOc1ccc(Nc2nc(N)n(C(=O)c3cc(OC)c(OC)c(OC)c3)n2)cc1", "note": "[3m, (3-(4-Ethoxyphenylamino)-5-amino-1H-1,2,4-triazol-1-yl)(3,4,5-trimethoxyphenyl) Methanone]", "values": [{"measurement": "fold less potent than its methoxy counterpart", "setting": "[1]; all lines with the exception of MCF-7", "result": "2–50 fold"}]}]}
